Experimental data as given in publication PMC4201344 (ACS Chemical Biology, 2014).
Substitutions are numbered along the chain they refer to. Entries after “also recorded” stand apart in the source; their conditions may differ.

How the values were obtained:
GluClβ T13′A = target: T1, GluClβ T13′A (Caenorhabditis elegans, UniProt Q17328, T290A); experiment: two-electrode voltage clamp, Xenopus laevis oocytes; format: cell-based, C. elegans; settings: glutamate
T1 sequence (Q17328 23-434 T290A): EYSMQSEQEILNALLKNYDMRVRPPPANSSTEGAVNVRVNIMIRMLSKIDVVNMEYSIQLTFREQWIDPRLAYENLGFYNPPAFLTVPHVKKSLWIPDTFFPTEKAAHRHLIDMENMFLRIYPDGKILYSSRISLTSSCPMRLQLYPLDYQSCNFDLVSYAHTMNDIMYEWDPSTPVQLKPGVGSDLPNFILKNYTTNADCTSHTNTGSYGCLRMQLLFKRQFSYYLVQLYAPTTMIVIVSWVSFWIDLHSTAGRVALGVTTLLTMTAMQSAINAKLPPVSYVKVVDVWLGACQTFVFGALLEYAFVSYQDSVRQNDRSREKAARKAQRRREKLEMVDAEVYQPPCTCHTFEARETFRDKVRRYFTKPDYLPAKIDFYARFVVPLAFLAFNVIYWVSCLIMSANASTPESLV

[1] = system: GluClβ with α signal peptide, T6′S, Y156TAG F3–Phe; experiment: two-electrode voltage clamp, Xenopus laevis oocytes, nonsense suppression; format: cell-based, C. elegans; settings: glutamate
[2] = system: GluClβ with α signal peptide, T6′S, Y156TAG Cha; experiment: two-electrode voltage clamp, Xenopus laevis oocytes, nonsense suppression; format: cell-based, C. elegans; settings: glutamate
How it was run: (§1)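 Site-specific TAG codon, read by 74mer THG73 tRNA ligated to dCA-acylated amino acid; NVOC removed by 5 min xenon-lamp irradiation just before injection. Oocytes coinjected with 37.5 ng mRNA plus ~1 μg/μL tRNA at 48 and 24 h pre-recording; unacylated 76mer tRNA served as read-through control.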

[3] = system: GluClβ T6′S, Y206TAG Me–Phe; experiment: two-electrode voltage clamp, Xenopus laevis oocytes, nonsense suppression; format: cell-based, C. elegans; settings: glutamate
GluClβ Y206 3,5-Me2-Phe = experiment: two-electrode voltage clamp, Xenopus laevis oocytes, nonsense suppression; format: cell-based, C. elegans; settings: glutamate
How it was run: as §1

GluClα T2′A = settings: otherwise glutamate-insensitive channel; cited from earlier work
GluClβ T6′S, R40E = GluClβ T6′S, R40E (Caenorhabditis elegans, UniProt Q17328, R66E/T283S); experiment: two-electrode voltage clamp, Xenopus laevis oocytes; format: cell-based, C. elegans; settings: glutamate
Chain of GluClβ T6′S, R40E (Q17328 23-434 R66E/T283S): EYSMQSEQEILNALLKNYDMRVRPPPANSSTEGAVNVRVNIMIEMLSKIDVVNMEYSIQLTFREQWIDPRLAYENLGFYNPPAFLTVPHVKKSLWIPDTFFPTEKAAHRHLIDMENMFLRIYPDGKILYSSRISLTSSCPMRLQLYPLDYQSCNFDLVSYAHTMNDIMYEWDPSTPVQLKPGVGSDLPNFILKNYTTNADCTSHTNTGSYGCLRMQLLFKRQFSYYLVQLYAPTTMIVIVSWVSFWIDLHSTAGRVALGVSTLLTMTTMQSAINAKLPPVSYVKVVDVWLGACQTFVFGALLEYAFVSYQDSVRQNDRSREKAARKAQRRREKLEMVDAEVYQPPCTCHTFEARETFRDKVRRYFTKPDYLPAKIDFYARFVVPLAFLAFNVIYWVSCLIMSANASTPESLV
How it was run: (§2)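 C. elegans GluClβ (mammalian codon-optimised) in pGEMhe, mutated by QuikChange; T7 mRNA. […] Voltage clamp at −60 mV in Ca-free ND96, pH 7.5. […] Peak currents taken from baseline, normalised, averaged per concentration, and fit to Hill equation (EC50, nH).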

GluClβ T6′S, Y206TAG Phe = target: T2, GluClβ T6′S, Y206TAG Phe (Caenorhabditis elegans, UniProt Q17328, T283S/Y232F); experiment: two-electrode voltage clamp, Xenopus laevis oocytes, nonsense suppression; format: cell-based, C. elegans; settings: glutamate
T2 sequence (Q17328 23-434 Y232F/T283S): T1 sequence (Q17328 23-434 T290A) with Y210F, T261S, A268T
How it was run: as §1

GluClβ T6′S, S126A/Y156F = GluClβ T6′S, S126A/Y156F (Caenorhabditis elegans, UniProt Q17328, S152A/T283S/Y182F); experiment: two-electrode voltage clamp, Xenopus laevis oocytes; format: cell-based, C. elegans; settings: glutamate
Chain of GluClβ T6′S, S126A/Y156F (Q17328 23-434 S152A/Y182F/T283S): as the sequence (Q17328 23-434 R66E/T283S) above, with E44R, S130A, Y160F counted along it
How it was run: as §2

GluClβ T13′S = GluClβ T13′S (Caenorhabditis elegans, UniProt Q17328, T290S); experiment: as above; format: cell-based, C. elegans; settings: glutamate
Chain of GluClβ T13′S (Q17328 23-434 T290S): as the sequence (Q17328 23-434 R66E/T283S) above, with E44R, S261T, T268S counted along it
How it was run: as §2

GluClβ T6′S, Q174A/Y206F = target: T3, GluClβ T6′S, Q174A/Y206F (Caenorhabditis elegans, UniProt Q17328, Q200A/T283S/Y232F); experiment: two-electrode voltage clamp, Xenopus laevis oocytes; format: cell-based, C. elegans
T3 sequence (Q17328 23-434 Q200A/Y232F/T283S): T1 sequence (Q17328 23-434 T290A) with Q178A, Y210F, T261S, A268T

[4] = system: GluClβ with α signal peptide, T6′S, Y156TAG F1–Phe; experiment: two-electrode voltage clamp, Xenopus laevis oocytes, nonsense suppression; format: cell-based, C. elegans; settings: glutamate
[5] = system: GluClβ T6′S, Y206TAG CN–Phe; experiment: as above; format: cell-based, C. elegans; settings: glutamate
GluClβ T6′S/T10′S = GluClβ T6′S/T10′S (Caenorhabditis elegans, UniProt Q17328, T283S/T287S); experiment: two-electrode voltage clamp, Xenopus laevis oocytes; format: cell-based, C. elegans; settings: glutamate
Chain of GluClβ T6′S/T10′S (Q17328 23-434 T283S/T287S): as the sequence (Q17328 23-434 R66E/T283S) above, with E44R, T265S counted along it

GluClβ A17′G = GluClβ A17′G (Caenorhabditis elegans, UniProt Q17328, A294G); experiment: two-electrode voltage clamp, Xenopus laevis oocytes; format: cell-based, C. elegans; settings: glutamate
Chain of GluClβ A17′G (Q17328 23-434 A294G): as the sequence (Q17328 23-434 R66E/T283S) above, with E44R, S261T, A272G counted along it
How it was run: as §2

[6] = system: GluClβ with α signal peptide, T6′S, F96TAG F1–Phe; experiment: two-electrode voltage clamp, Xenopus laevis oocytes, nonsense suppression; format: cell-based, C. elegans; settings: glutamate

For `N[C@@H](CCC(=O)O)C(=O)O` [glutamate], the EC50 (GluClβ T13′A) was 38 ± 1 µM, the Hill (GluClβ T13′A) was 2.8 ± 0.1 and the Imax (GluClβ T13′A) was 0.1–6 μA. The EC50 [1] was 65000 ± 5000 µM, the Hill [1] was 1.7 ± 0.1 and the Imax [1] was 0.3–2 μA. For the same molecule, the EC50 [2] was “no response”, the EC50 [3] was 98 ± 3 µM and the Hill [3] was 2.4 ± 0.1. For the same molecule, the Imax [3] was 0.05–7 μA, the receptor function (GluClβ Y206 3,5-Me2-Phe) was “nonfunctional” and the glutamate sensitivity (GluClα T2′A) was “restore glutamate sensitivity”. The EC50 (GluClβ T6′S, R40E) was “nonfunctional; also recorded: no response”, the EC50 (GluClβ T6′S, Y206TAG Phe) was 160 ± 10 µM and the Hill (GluClβ T6′S, Y206TAG Phe) was 3.0 ± 0.2. For the same molecule, the Imax (GluClβ T6′S, Y206TAG Phe) was 0.07–0.30 μA, the EC50 (GluClβ T6′S, S126A/Y156F) was “no response” and the EC50 (GluClβ T13′S) was “not functional; also recorded: no response”. It also gave an EC50 (GluClβ T6′S, Q174A/Y206F; glutamate) of 920 ± 40 µM, a Hill (GluClβ T6′S, Q174A/Y206F; glutamate) of 2.2 ± 0.2 and a Ω (GluClβ T6′S, Q174A/Y206F; mutant cycle analysis Q174A, Y206F) of 0.67. It also gave a ΔΔG (GluClβ T6′S, Q174A/Y206F; mutant cycle analysis Q174A/Y206F) of 0.23 kcal/mol, an EC50 [4] of 14000 ± 1000 µM and a Hill [4] of 2.0 ± 0.1. The Imax [4] was 0.1–5 μA, the EC50 [5] was 19000 ± 1000 µM and the Hill [5] was 2.8 ± 0.2. For the same molecule, the Imax [5] was 0.8–6 μA, the EC50 (GluClβ T6′S/T10′S) was “constitutive activity, some glutamate response” and the EC50 (GluClβ A17′G) was > 5000 µM. For the same molecule, the EC50 [6] was 80 ± 2 µM, the Hill [6] was 2.8 ± 0.2 and the Imax [6] was 0.1–0.5 μA.
